Rows were chosen to be rich in hits. Some 2.5% of all compounds tested hit in one or more screens of this group.
NadD block: inhibitors of Staphylococcus aureus NadD | purified NadD enzyme, colorimetric absorbance read-out | inhibition, % at 20 µM | 360,000 tested, 0.78% active; in the data active means inhibition above about 26%
NR2E3 ag-1: human photoreceptor-specific nuclear receptor agonism | CHO-S Gal4-NCOR/VP16-NR2E3 two-hybrid, luciferase | inhibition of corepressor binding, % at 3.98 µM | 360,000 tested, 0.35% active | AID 602229;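 active means inhibition above the mean of all tested compounds plus 3 SD, cut at about 70% in these data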;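 further: 0% = DMSO with NR2E3 transfected cells and 100% = cells lacking NR2E3 construct; higher means lower luciferase signal from less NR2E3 corepressor binding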
MsrA inh: bovine MsrA inhibition; purified bovine MsrA, absorbance read-out; inhibition, % at 15.5 µM; 360,000 tested, 0.75% active; AID 651718;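 further: 0% = vehicle wells with enzyme and 100% = reference inhibitor wells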
GalR3 antagonist: human GalR3 antagonism. 360,000 tested, 0.44% active. inhibition, % at 3 µM. HEK293 GalR3-CNG cAMP membrane potential fluorescence; galR3 body fused to GalR1 C-terminus. O60755;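 active means inhibition above the screen-wide average plus 3 SD, cut at about 13% in these data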;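 further: forskolin and galanin both at EC90 stimulate the cells; cAMP rise reported by CNG channel membrane potential dye signal; 0% = forskolin plus galanin with DMSO and 100% = forskolin alone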
Target sequence (O60755 1-299 limits assumed): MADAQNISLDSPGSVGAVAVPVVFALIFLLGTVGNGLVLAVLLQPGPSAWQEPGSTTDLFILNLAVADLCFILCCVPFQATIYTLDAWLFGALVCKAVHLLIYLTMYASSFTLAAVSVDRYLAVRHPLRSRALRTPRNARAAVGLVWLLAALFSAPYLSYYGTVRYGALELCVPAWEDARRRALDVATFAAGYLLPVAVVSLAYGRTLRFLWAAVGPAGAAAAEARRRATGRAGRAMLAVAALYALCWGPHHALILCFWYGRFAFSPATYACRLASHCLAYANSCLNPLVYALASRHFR
MsrA act: activators of bovine methionine sulfoxide reductase A. purified bovine MsrA, absorbance read-out. activation, % at 10.6 µM. 360,000 tested, 0.3% active. AID 602163; in the data active means activation above about 7.5%;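 further: 0% = vehicle and 100% = reference activator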
NR2E3 ag-2: NR2E3 (human) agonism. Q9Y5X4. GST-NR2E3/biotin-RetCOR TR-FRET, 1536-well. inhibition of corepressor binding, % at 4.78 µM. 320,000 tested, 0.12% active;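 active means percent inhibition above the cutoff of mean plus 3 SD of all tested compounds, set per screening campaign, cut at about 20% in these data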;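 further: 0% = DMSO wells and 100% = biotin wells as full block of FRET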
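Test system – NR2E3–RetCOR corepressor complex · Quantity – NR2E3 fusion 1.35 nM · Buffer or medium – Tris pH 7.5 · Incubation – Compound–protein incubation for 5 h at 4 °C · Technique – TR-FRET, Eu(K)-anti-GST donor, streptavidin-D2 acceptor, ex 340, em 617/671 nm · Evaluation – percent inhibition of 671/617 nm emission ratio versus biotin and DMSO controls · Plate – 1536-well format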
MsrA inh confirm: bovine MsrA inhibition, confirmed. purified bovine MsrA, absorbance read-out. shares compounds with MsrA inh. inhibition, % at 15.5 µM. 2,300 tested, 41% active. AID 651822;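 further: coupled to thioredoxin reductase with NADPH and selenocystamine and DMSO as substrate; 0% = vehicle only and 100% = full effect of reference inhibitor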
* hit, by the source's call. Unless noted, no stated cut-off is given here; in the data, active means inhibition above about 4.5%; inactive means the rest.

Screening CCN(CC)S(=O)(=O)c1ccc(N/N=C/c2ccccc2OCC(=O)O)c([N+](=O)[O-])c1 returned NadD block 9, NR2E3 ag-1 8, MsrA inh 5.6*, GalR3 antagonist 0, MsrA act -10, NR2E3 ag-2 -2 and MsrA inh confirm 2.
Screening COc1ccc(/C=N/NC(=O)c2ccc(COc3cccc4cccnc34)cc2)cc1OC returned NadD block 1, NR2E3 ag-1 -2, MsrA inh 4.9*, GalR3 antagonist -5, MsrA act -3, NR2E3 ag-2 4 and MsrA inh confirm 2.
For O=C(O)c1cc(-c2ccc(/C=N/N3C(=O)C4C5C=CC(CC5)C4C3=O)o2)ccc1Cl (stereo not given) the results were NadD block 1, NR2E3 ag-1 -3, MsrA inh 7.4*, GalR3 antagonist -5, MsrA act -4, NR2E3 ag-2 -1 and MsrA inh confirm 5.8*.
Screening Cc1ccc(C(c2nnnn2CS(=O)(=O)c2ccc(C)cc2)N2CCN(c3ncccn3)CC2)cc1 (stereo not given) returned NadD block 3, NR2E3 ag-1 -31, MsrA inh 1, GalR3 antagonist 4, MsrA act -3 and NR2E3 ag-2 2.
Screening CCOC(=O)C1CCN(C(=O)C2CCN(S(=O)(=O)c3ccc4c(c3)CC(C)N4C(C)=O)CC2)CC1 (stereo not given) returned NadD block -2, NR2E3 ag-1 28, MsrA inh 1, GalR3 antagonist 3, MsrA act -8 and NR2E3 ag-2 9.
O=C(Nc1ccn(Cc2c(F)c(F)c(F)c(F)c2F)n1)c1ccc(COc2ccccc2Cl)cc1 was read as NadD block -7, NR2E3 ag-1 5, MsrA inh 1, GalR3 antagonist -7, MsrA act 1 and NR2E3 ag-2 2.
For CCOc1cc(/C=N/NC(=O)Cn2nc([N+](=O)[O-])cc2C)cc(Br)c1OCc1ccccc1C the results were NadD block 23, NR2E3 ag-1 -5, MsrA inh 1, GalR3 antagonist 3, MsrA act -9 and NR2E3 ag-2 -1.
Cc1ccc(-c2n[nH]c(=S)n2/N=C/c2sccc2C)cc1 was read as NadD block 4, NR2E3 ag-1 1, MsrA inh 4.7*, GalR3 antagonist -2, MsrA act 1, NR2E3 ag-2 -2 and MsrA inh confirm 3.
Screening COc1ccc(-c2cc(=O)oc3c(C)c(O)ccc23)cc1 returned NadD block -2, NR2E3 ag-1 -33, MsrA inh 12*, GalR3 antagonist -4, MsrA act -4, NR2E3 ag-2 1 and MsrA inh confirm 3.
Cc1nc2ccccn2c(=O)c1NC(=O)c1ccco1 was read as NadD block 1, NR2E3 ag-1 -35, MsrA inh 4.8*, GalR3 antagonist -3, MsrA act -1 and MsrA inh confirm 2.
`COc1ccc(NS(=O)(=O)c2ccc(N3CCCC3=O)cc2)cn1` gave NadD block -2, NR2E3 ag-1 -10, MsrA inh 1, GalR3 antagonist 7, MsrA act -2 and NR2E3 ag-2 2.
O=C(N/N=C/c1sc(N2CCOCC2)nc1-c1ccccc1)c1ccc(O)cc1 was read as NadD block 20, NR2E3 ag-1 -18, MsrA inh 17*, GalR3 antagonist -4, MsrA act -5, NR2E3 ag-2 -3 and MsrA inh confirm 10*.
For COC(=O)CC1C(=O)NC(C)=C1C(=O)OC (stereo not given) the results were NR2E3 ag-2 0.
Screening CC(NC(=O)c1ccc(=O)oc1)c1ccccc1 (stereo not given) returned NadD block -2, NR2E3 ag-1 -17, MsrA inh 7.2*, GalR3 antagonist -5, MsrA act -5, NR2E3 ag-2 1 and MsrA inh confirm 7.4*.
CCCCCc1c(-c2cccc(F)c2)ncn1CCc1ccccc1OC was read as NadD block 0, NR2E3 ag-1 -18, MsrA inh 2, GalR3 antagonist -8 and MsrA act -2.
For CC(=O)Nc1c(-c2cc(=O)oc3cc(C)ccc23)oc2ccccc12 the results were NadD block -1, NR2E3 ag-1 -21, MsrA inh 4.9*, GalR3 antagonist 1, MsrA act 0 and MsrA inh confirm 3.
`O=c1[nH]c(/C=C\c2cccs2)nc(O)c1[N+](=O)[O-]` gave NadD block 10, NR2E3 ag-1 1, MsrA inh 5.3*, GalR3 antagonist -6, MsrA act -5, NR2E3 ag-2 -5 and MsrA inh confirm 3.
`COc1ccc(C(=O)/C(=C/c2cccs2)c2nc3ccccc3o2)cc1` gave NadD block -4, NR2E3 ag-1 -21, MsrA inh 3, GalR3 antagonist -8, MsrA act -1 and NR2E3 ag-2 1.
For Cc1cc(C(=O)Nc2ccc(Cl)cc2)n(-c2ccccc2)n1 the results were NadD block -9, NR2E3 ag-1 -57, MsrA inh 0, GalR3 antagonist -8, MsrA act -1 and NR2E3 ag-2 -2.
Screening CCNc1nc(NCC)nc(N/N=C/c2ccc(N(C)C)cc2)n1 returned NadD block 0, NR2E3 ag-1 6, MsrA inh 6.5*, GalR3 antagonist -3, MsrA act -4, NR2E3 ag-2 2 and MsrA inh confirm 4.9*.
NC(N)=Nc1cc2ccccc2c2ccccc12 was read as MsrA inh 1, GalR3 antagonist -15 and NR2E3 ag-2 -2.
Screening CCCc1cc(=O)oc2cc(OCc3cccc(OC)c3)c(Cl)cc12 returned NadD block 5, NR2E3 ag-1 -25, MsrA inh 0, GalR3 antagonist -1, MsrA act -2 and NR2E3 ag-2 5.
`CN(c1nc2nonc2nc1NC1CC1)C1CCOC1` (stereo not given) gave NadD block 5, NR2E3 ag-1 29, MsrA inh 5.0*, GalR3 antagonist -5, MsrA act -3, NR2E3 ag-2 3 and MsrA inh confirm 2.
For Cc1ccc(S(=O)(=O)N2CCCCC2)cc1NC(=O)CSc1nnnn1C the results were NadD block -11, NR2E3 ag-1 19, MsrA inh -1, GalR3 antagonist 0, MsrA act -4 and NR2E3 ag-2 0.
Screening COc1ccc(-c2nc3ccccn3c2NC2CCCCC2)cc1SC1CCCCC1 returned NadD block 17, NR2E3 ag-1 -27, MsrA inh 2, GalR3 antagonist 4, MsrA act 1 and NR2E3 ag-2 2.

Screens: PubChem, several laboratories
